# Diaphorase act = compounds boosting diaphorase resazurin reduction – biochemical, uHTS, resorufin fluorescence, counter-screen for diaphorase-coupled primary assays, primary screen | Diaphorase/resazurin coupled assay, 16 min; stronger effect = higher value; 1 = vehicle wells, 0 = NADH-free wells | activation factor at 20 µM | actives 0.005% (n = 190,000);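 active = diaphorase activity raised at least twofold by the compound at 20 µM; inactive = activation factor below 2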
#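 Material: Purified diaphorase enzyme from Clostridium kluyveri | Buffer or medium: 50 mM HEPES pH 7.4 with 4.542 mM MgCl2, 0.005% Tween 20 | Times: 16 min enzyme reaction, ambient temperature | Signal: Red resorufin fluorescence at 544/590 nm excitation/emission | Measure: Increased resorufin signal from activators or reducing compounds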
# G6PDH counter = L. mesenteroides G6PDH inhibitors, counter-screen for G6PDH-coupled screening assays, biochemical, Leuconostoc mesenteroides enzyme. Purified L. mesenteroides G6PDH, diaphorase/resazurin coupled fluorescence, 45 min. inhibition, % at 5 µM. actives 0.12% (n = 200,000). AID 1020, 2008
# Lmaj promast = Leishmania major promastigote growth inhibition, primary screen; inhibition, % at 10 µM; actives 9% (n = 200,000); Leishmania major promastigotes, resazurin fluorescence viability;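 note: promastigotes grown with compound for 44 hours at 28 °C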
# Diaphorase inh = diaphorase inhibitors and chemical oxidizers, primary screen, counter-screen for diaphorase-coupled primary assays, biochemical, uHTS, resorufin fluorescence; diaphorase resazurin-to-resorufin fluorescence, NADH, 16 min; bacterial (C. kluyveri) enzyme, not human; inhibition, % at 20 µM; actives 0.69% (n = 190,000); AID 1217, 2008;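 active = primary screen inhibition at 20 µM above a set limit, cut at about 50% in these data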;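 note: plate controls were DMSO with full reaction for no effect and wells lacking NADH for full effect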
#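 Assay system: diaphorase enzyme from Clostridium kluyveri. Quantity: enzyme working solution with 0.14 U/mL diaphorase. Schedule: reaction incubation of 16 min at room temperature. Technique: resorufin fluorescence, excitation 544 nm, emission 590 nm. Controls: No-NADH positive control and DMSO neutral control.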
# WT yeast gro inh = growth inhibition of WT strain, primary screen, mitochondrial fusion inhibitor project, WT and mutant strains, chemical genetic | mitochondrial fusion phenotypic screen | inhibition, % at 10 µM | actives 2.1% (n = 190,000) | AID 1362, 2008; in the data active = inhibition above about 58%; tested in S. cerevisiae
# Lmaj promast 1uM = Leishmania major promastigote growth inhibition, confirmation, 1 µM repeat of primary hits | shares compounds with Lmaj promast | L. major promastigote growth, resazurin fluorescence, 48 h | inhibition, % at 1 µM | actives 13% (n = 1,100);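 active = inhibition above about 50% in both repeat tests, limit read from the data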
# Starred values were filed as active, the others as inactive; · = not tested or not shown; ! = repeats disagree. Hits are enriched below; roughly 11% of the tested compounds scored in any of these assays. Cut-off read from the data, not from the text of the source, unless noted: active = inhibition above about 50%; inactive = the rest.
SMILES,Diaphorase act,G6PDH counter,Lmaj promast,Diaphorase inh,WT yeast gro inh,Lmaj promast 1uM
COc1ccc(OC)c(/C=C2/Sc3ccccc3C2=O)c1,0.7,13.5,-2.9,30.1,16.2,·
COc1ccc(NC(=O)N(Cc2ccc(C)cc2)Cc2cccnc2)c(OC)c1,0.8,-0.3,70.3*,22.6,-1.1,-2.9
CCCCn1c(-c2csc3ccccc23)n[nH]c1=S,0.8,-3.2,-15.3,22.3,25.8,·
CCc1cccc(OCC(=O)Nc2ccc(S(=O)(=O)Nc3onc(C)c3C)cc2)c1,0.9,1.8,-7.5,5.4,2.2,·
O=C(C1=C[C@H](c2ccc(Br)cc2)C[C@H](OCCCCO)O1)N1CCN(Cc2ccc3c(c2)OCO3)CC1,0.7,12.2,84.0*,26.4,40.8,-12.3
CCOc1ccc(NC(=S)NC2CC3CCC(C2)N3Cc2ccco2)cc1 (centres undefined),1,8.5,68.0*,-2.2,12.4,·
CCN1CCCC1CN=Cc1c(O)n(-c2ccccc2)c(=O)c2ccccc12 (centres undefined),0.8,-3.0,55.4*,22.5,7.5,3.4
O=C(Nc1ccccc1N1CCOCC1)c1cc(Br)c(Br)s1,1,-1.7,9.3,2.7,16.5,·
O=C(Nc1ccc2nc(-c3ccco3)[nH]c2c1)c1cccs1,0.7,6.8,88.3*,28.8,4.5,-20.3
O=C(COc1ccc2c(c1)CCC2)N1CCN(c2cccc(C(F)(F)F)c2)CC1,0.8,6.8,64.6*,20.1,13.1,·
O=C(Nc1ccc(F)cc1)c1nn(-c2ccccc2)c(=O)cc1Cl,1.1,11.8,98.0*,-8.1,14.3,·
COC(=O)c1ccc(NC(c2ccc(Cl)cc2)P(=O)(OC)OC)cc1 (centres undefined),0.8,25.9,-5.7,15.0,-5.6,·
CC1(C)C(C=C(Cl)Cl)C1C(=O)Nc1ccc([N+](=O)[O-])cc1 (centres undefined),0.8,8.8,87.8*,18.1,73.5,·
COc1cccc(C(=O)Oc2cc3c4c(c2)C(C)=CC(C)(C)N4C(=O)C3=O)c1,0.9,8.7,3.2,12.5,30.0,·
Cc1c(C#N)c(N=CN(C)C)c(C(=O)c2ccc(Br)cc2)n1-c1ccc(Cl)cc1,0.8,6.7,99.7*,16.1,60.5*,·
O=C(Nc1nc(-c2ccccc2)cs1)c1ccc(N2CCOCC2)c([N+](=O)[O-])c1,0.8,-27.4,98.2*,24.9,14.6,14.0
O=C(Cn1ccc([N+](=O)[O-])n1)Nc1nccs1,0.9,1.1,77.2*,6.9,9.9,-6.6
CCn1cc(C(=O)OCc2cccc(Br)c2)c(=O)c2ccc(C)nc21,0.9,-49.6,14.1,12.8,24.5,·
CC1=[N+](C)c2c(ccc3cccnc23)C1(C)C,0.3,19.2,98.2*,65.4*,81.7*,·
O=[N+]([O-])c1cc(-c2nnc(C34CC5CC(CC(C5)C3)C4)o2)cc([N+](=O)[O-])c1,0.9,-3.3,99.8*,7.2,12.2,96.3*
CCOc1ccc(Oc2ccc(C(F)(F)F)cc2N)cc1,0.8,-12.8,50.6*,15.9,38.2,-10.4
O=C(O)Cc1ccc2sc(-c3ccccc3)nc2c1,0.8,-1.5,72.0*,23.3,39.6,-5.7
Cc1[nH]c2c(Br)cccc2c1[C@H]1[C@@H](CC#N)C1(C)C,0.8,3.7,98.5*,15.1,22.9,3.9
O=c1c2sc3nc(N4CCOCC4)c4c(c3c2ncn1CCc1ccccc1)CCCC4,0.9,4.7,73.8*,13.1,-2.2,-10.7
O=C(Cn1cnc2ccccc2c1=O)N1CCN(c2ccccc2)CC1,0.9,-0.6,-3.3,7.4,-11.0,·
SMILES,Diaphorase act,G6PDH counter,Lmaj promast,Diaphorase inh,WT yeast gro inh,Lmaj promast 1uM
Cc1cccc(OCCn2c(NC(=O)c3ccco3)nc3ccccc32)c1,0.9,6.4,96.7*,8.2,72.6*,87.2*
O=c1c2sc3nc(N4CCOCC4)c4c(c3c2ncn1-c1ccccc1)CCCC4,1,-1.5,40.4,2.6,22.8,·
CC(=O)/C(=N/Nc1cccc(C)c1)N1CCOCC1,0.9,1.5,63.8*,14.3,·,-7.6
CCN(Cc1ccncc1)C(=O)CCc1nnc(CCc2ccc(OC)cc2)o1,1,9.8,-4.0,-2.6,-3.1,·
O=C(CN1C(=O)C2CC=CCC2C1=O)NC1CCCc2ccccc21 (centres undefined),0.9,5.7,-3.4,12.6,1.3,·
O=C(N/N=C/c1cc(Br)c(Br)o1)C(O)c1ccccc1 (centres undefined),0.6,5.5,-2.7,44.9,2.5,·
CCCCn1c(Cc2ccccc2)nnc1SCC(=O)Nc1cc(C)on1,0.4,-0.8,1.0,59.1*,-12.2,·
COc1ccc(OC)c2c(C)cc(N3CCN(C(=O)c4ccc(Cl)cc4)CC3)nc12,0.7,-1.3,9.3,25.7,17.2,·
CCc1ccc2[nH]c(=O)c(CN(CCN(CC)CC)C(=S)NCc3ccco3)cc2c1,1.2,14.4,14.7,-16.2,-0.4,·
O=C(N1CCOCC1)N1CCN(C(=O)N2CCOCC2)CC1,·,·,-5.8,·,·,·
CCc1ccc(OCC(=O)c2c(O)c3ccccc3oc2=O)cc1,0.9,0.3,-5.5,13.2,1.1,·
O=C(NC(Cc1ccccc1)C(=O)O)/C(=C/c1ccc(F)cc1)NC(=O)c1ccccc1 (centres undefined),0.9,17.2,-5.5,7.2,4.4,·
O=C(O)CC1S/C(=N/N=C/C=C/c2ccccc2)NC1=O (centres undefined),0.9,5.1,53.5*!,11.5,-5.0,-11.6
CN(Cc1cnn(C)c1)C(=O)C1CCCCC1C(=O)O (centres undefined),1,5.2,53.7*,-1.2,4.4,-11.5
Cc1ccc(NC(=O)CSc2nn(-c3ccc(Cl)cc3)c(=S)s2)cc1S(=O)(=O)N(C)C,0.9,-12.5,97.2*,11.1,-3.3,·
CCN1C(=O)C(CC(=O)Nc2ccc(F)cc2)N(Cc2ccco2)C1=S (centres undefined),0.9,10.2,7.2,5.7,13.9,·
CC1(C)CC(=O)c2cc(C(=O)N3CCCC(C)(C)C3)c(=O)n(-c3ccccc3)c2C1,1,3.4,82.5*,2.4,2.3,·
O=C(Nc1nc2c(s1)CCCC2)c1cc(-c2ccc3c(c2)OCO3)nc2ccccc12,0.9,-11.9,33.5,12.3,25.6,·
CCc1ccc(/C=C/c2c[nH]c3ccccc23)[n+](CC)c1,0.9,8.0,100.0*,6.2,28.1,9.6
Cc1ccc(CNc2ccc(N3CCOCC3)cc2)s1,1,1.7,80.7*,3.4,-10.7,-6.5

# Screening results from PubChem.
